Experimental data: paper PMC4065498 (Chemical research in toxicology, 2010)
Where “and” joins values, the source holds several entries; their conditions need not be identical. Identical values can stand only once. Entries after “also recorded” stand apart in the source; their conditions may differ.

Experiments:
[1] = molecular target: T1, native CES1 in THP1 lysates (Homo sapiens, UniProt P23141); assay: Activity-based protein profiling with FP-biotin in THP1 lysate: CES1; assay type: biochemical
T1 sequence (P23141 18-567): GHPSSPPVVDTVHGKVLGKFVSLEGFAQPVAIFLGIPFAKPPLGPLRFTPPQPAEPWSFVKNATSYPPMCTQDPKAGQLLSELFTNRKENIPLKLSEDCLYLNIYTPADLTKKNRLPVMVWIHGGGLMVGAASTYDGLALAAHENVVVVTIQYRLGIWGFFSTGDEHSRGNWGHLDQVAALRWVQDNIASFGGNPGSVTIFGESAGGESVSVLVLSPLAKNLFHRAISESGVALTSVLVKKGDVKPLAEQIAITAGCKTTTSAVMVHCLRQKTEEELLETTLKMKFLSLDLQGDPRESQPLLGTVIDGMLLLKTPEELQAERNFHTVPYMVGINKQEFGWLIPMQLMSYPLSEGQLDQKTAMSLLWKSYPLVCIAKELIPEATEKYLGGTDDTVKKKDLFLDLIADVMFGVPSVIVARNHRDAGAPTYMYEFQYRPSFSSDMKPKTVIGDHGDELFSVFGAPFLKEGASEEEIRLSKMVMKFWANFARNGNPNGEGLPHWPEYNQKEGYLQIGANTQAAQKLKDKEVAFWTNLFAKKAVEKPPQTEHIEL
Method in brief: (§1)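 THP1 monocyte lysate (1 mg/ml protein in 50 mM Tris-HCl, pH 7.4) was labelled with 2 μM FP-biotin for 1 h at room temperature. Irreversible inhibitors were preincubated for 30 min (37°C) before the probe. For the reversible inhibitor, lysate received inhibitor, then 0.2 μM FP-biotin for 7.5 min, short of full labelling. Reactions were stopped in reducing SDS loading buffer (95°C, 5 min), run on SDS-PAGE and blotted with avidin-HRP.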

[2] = system: 31-32kDa enzyme in THP1 lysates; assay: Activity-based protein profiling with FP-biotin in THP1 lysate: 31-32kDa enzyme; assay type: biochemical, human
Method in brief: as §1

[3] = molecular target: T2, recombinant human MAGL (Homo sapiens, UniProt Q99685); assay: Off-target test: 2AG hydrolysis by recombinant human MAGL with S-3030; assay type: biochemical; conditions: S-3030 50 μM, 2AG 25 μM, 10 min pre-incubation
T2 sequence (Q99685 1-303): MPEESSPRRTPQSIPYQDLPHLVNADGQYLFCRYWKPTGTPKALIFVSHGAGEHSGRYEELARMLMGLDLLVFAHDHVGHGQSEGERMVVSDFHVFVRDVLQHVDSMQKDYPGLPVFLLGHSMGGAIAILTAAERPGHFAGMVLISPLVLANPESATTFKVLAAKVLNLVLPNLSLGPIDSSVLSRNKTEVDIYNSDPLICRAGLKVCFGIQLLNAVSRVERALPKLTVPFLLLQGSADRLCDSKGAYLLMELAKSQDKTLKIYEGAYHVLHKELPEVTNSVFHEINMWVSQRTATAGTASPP

[4] = system: lipid glyceryl ester hydrolase activities of THP1 monocyte lysates
[5] = system: THP1 macrophages; assay: In situ formation of PG-Gs by LPS-primed THP1 macrophages given exogenous 2AG; assay type: cell-based, human; conditions: indomethacin 3 μM added along with CPO prior to 2AG
[6] = molecular target: T3, recombinant human CES1 (Homo sapiens, UniProt P23141); assay: Off-target test: 2AG hydrolysis by recombinant human CES1 with NAM; assay type: biochemical; conditions: NAM 50 μM, 2AG 25 μM, 10 min pre-incubation
T3 sequence (P23141 18-567): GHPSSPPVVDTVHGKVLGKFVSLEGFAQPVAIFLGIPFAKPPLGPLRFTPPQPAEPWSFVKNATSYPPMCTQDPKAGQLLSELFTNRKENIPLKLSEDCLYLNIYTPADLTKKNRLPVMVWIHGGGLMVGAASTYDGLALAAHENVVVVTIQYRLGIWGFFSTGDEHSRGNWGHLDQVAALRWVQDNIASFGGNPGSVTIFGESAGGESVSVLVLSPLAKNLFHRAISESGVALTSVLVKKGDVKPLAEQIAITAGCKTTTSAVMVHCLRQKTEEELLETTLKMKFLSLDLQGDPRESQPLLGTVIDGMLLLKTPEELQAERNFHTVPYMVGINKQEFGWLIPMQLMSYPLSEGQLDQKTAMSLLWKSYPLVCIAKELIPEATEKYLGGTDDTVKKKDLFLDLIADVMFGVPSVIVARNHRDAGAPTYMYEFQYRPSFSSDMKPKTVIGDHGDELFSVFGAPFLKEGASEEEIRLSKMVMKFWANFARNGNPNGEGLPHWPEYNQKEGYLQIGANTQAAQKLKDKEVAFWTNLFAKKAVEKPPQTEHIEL

[7] = molecular target: T3, recombinant human CES1; assay: Recombinant human CES1 activity using pNPV as substrate; assay type: biochemical; conditions: data not shown
[8] = molecular target: T3, recombinant human CES1; assay: Hydrolysis of 2AG and PG-Gs by recombinant CES1; assay type: biochemical; conditions: human CES1; average ± SE of 2-4 independent experiments
[9] = molecular target: T4, recombinant human CES2 (Homo sapiens, UniProt O00748); assay: Hydrolysis of 2AG and PG-Gs by recombinant CES2; assay type: biochemical; conditions: human CES2; average ± SE of 2-4 independent experiments
T4 sequence (O00748 27-559): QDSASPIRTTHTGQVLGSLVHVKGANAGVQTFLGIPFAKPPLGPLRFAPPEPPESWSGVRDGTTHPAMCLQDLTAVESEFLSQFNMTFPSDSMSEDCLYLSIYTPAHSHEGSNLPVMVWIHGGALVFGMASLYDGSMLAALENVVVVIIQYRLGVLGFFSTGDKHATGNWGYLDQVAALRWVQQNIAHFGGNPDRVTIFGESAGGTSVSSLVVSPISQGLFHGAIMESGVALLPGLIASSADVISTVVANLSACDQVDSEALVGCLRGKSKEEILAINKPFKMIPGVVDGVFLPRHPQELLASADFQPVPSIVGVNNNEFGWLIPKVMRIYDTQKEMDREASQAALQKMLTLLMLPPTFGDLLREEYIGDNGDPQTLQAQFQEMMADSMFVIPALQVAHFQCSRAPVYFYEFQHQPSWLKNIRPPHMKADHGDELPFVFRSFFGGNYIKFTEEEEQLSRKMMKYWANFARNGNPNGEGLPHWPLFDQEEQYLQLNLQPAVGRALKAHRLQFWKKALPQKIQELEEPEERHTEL

[10] = molecular target: T2, recombinant human MAGL; assay type: biochemical; conditions: substrate 25 μM, 15 min, recombinant human enzymes
Method in brief: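 Purified recombinant human enzymes were compared; CES1 was expressed in baculovirus-infected Spodoptera frugiperda cells.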

[11] = system: CES1-depleted THP1 monocyte lysates; assay: PG-G and 2AG hydrolysis by CES1-immunodepleted THP1 monocyte lysates; assay type: biochemical, human; conditions: 25 μM PG-G or 10 μM 2AG, 30 min; versus preimmune IgG control
Method in brief: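 THP1 monocyte lysate was solubilised in 50 mM Tris-HCl (pH 7.4) with 0.5% w/v Brij (1 h, 4°C). It was then incubated overnight with anti-CES1 or preimmune IgG plus protein A-agarose, and depletion was checked by western blot. Substrate (25 μM PG-G or 10 μM 2AG) in the same buffer was preheated 5 min at 37°C, then started with 10-30 μg supernatant lysate; 2AG ran 30 min. Reactions were run in duplicate or triplicate across ≥2 IP experiments, compared by Student's t-test.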

[12] = maximal inhibition using 100 μM S-3030

## O=C1C(=O)c2sccc2-c2ccsc21 [S-3030, thieno[3,2-e][1]benzothiophene-4,5-dione]
[1]
  IC50: ~23 µM
[2]; S-3030 0-100 μM, FP-biotin 0.2 μM, 7.5 min
  inhibition of the 31-32kDa enzyme (FP-biotin band intensity): not reduced
[3]
  inhibition of recombinant human MAGL activity: did not inhibit; also recorded: does not inhibit
[4]; [12]
  inhibition of 2AG hydrolysis in THP1 monocyte lysate: 55% and 50%
  inhibition of PGE2-G hydrolysis in THP1 monocyte lysate: 97% and > 95%
  inhibition of PGF2α-G hydrolysis in THP1 monocyte lysate: 80%

## COc1ccc2c(c1)c(CC(=O)O)c(C)n2C(=O)c1ccc(Cl)cc1 [indomethacin]
[5]
  formation of PG-Gs by THP1 macrophages: blocked formation of PG-Gs

## CN(Cc1cccc(-c2ccncc2)c1)C(=O)Oc1ccc(-c2ccc(C(N)=O)cc2)cc1 [WWL70]
[4]; specific ABHD6 inhibitor
  inhibition of 2AG hydrolytic activity in THP1 cell lysate: did not inhibit; also recorded: does not inhibit

## CCCCC/C=C\C/C=C\C/C=C\C/C=C\CCCC(=O)N1C(=O)C=CC1=O [NAM, N-arachidonoyl maleimide]
[6]
  inhibition of recombinant CES1 activity toward 2AG: inhibits

## O=C(Oc1ccc([N+](=O)[O-])cc1)N1CCC(C(O)(c2ccc3c(c2)OCO3)c2ccc3c(c2)OCO3)CC1 [JZL184]
[1]; JZL184 as low as 0.1 μM
  inhibition of CES1 in THP1 cell lysate (FP-biotin activity blot): completely inhibit
[2]; concentrations as high as 100 μM, 30 min
  inhibition of the 31-32kDa enzyme (FP-biotin activity probe): not inhibited
[7]
  inhibition of recombinant human CES1 activity using pNPV as substrate: potently inhibit
[4]; maximal reduction by JZL184
  reduction of PGF2α-G hydrolytic activity in THP1 monocyte lysate: 80%

## prostaglandin E2 glyceryl ester [PGE2-G]
[8]
  Km: 250 ± 60 µM
  kcat: 90 ± 16^b min^−1
[9]
  Km: 705 ± 380 µM
  kcat: 2.5 ± 1.35 s⁻¹
[10]
  hydrolysis rate by MAGL relative to CES1: 2 fold
[11]
  reduction of hydrolysis activity of CES1-depleted lysate: 80%
